Assay results from the EternaBench riboswitch data.

Tests used:
MS2 coat protein [1] = experiment: apparent Kd, MS2 coat protein; higher = weaker binding; RNA-MaP array; tryptophan 2.4 mM where present
Summary of the method: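 Stalled E. coli RNA polymerase transcribed the designs on Illumina sequencing-chip clusters. SNAP-549-labelled MS2 coat protein was titrated from 0.7 or 1.5 nM, doubling to 3 µM, without and then with constant ligand, in 100 mM Tris-HCl pH 7.5, 80 mM KCl, 4 mM MgCl2, BSA, DTT, yeast tRNA and Tween-20. Per-cluster binding curves were fitted to green signal normalised to red-channel RNA signal and control-cluster median Fmax. The apparent Kd is the median of the filtered fits.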

MS2 coat protein [2] = experiment: apparent Kd, MS2 coat protein; higher = weaker binding; RNA-MaP array
Summary of the method: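 Designed RNAs were transcribed in place on an Illumina sequencing chip from sequenced DNA templates. At room temperature and with or without input ligand, they were incubated with fluorescently labeled MS2 coat protein from 1.5 nM to 3 μM, for 0.8–1.5 h at the lowest and 10–20 min at the highest concentrations. Apparent Kd is the median of the binding-curve fits made per cluster, with designs measured on fewer than 10 clusters excluded.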

[3] = designed as: OFF switch for tryptophan, no ligand
[4] = ligand present: tryptophan, designed as: OFF switch for tryptophan
[5] = designed as: ON switch for tryptophan, no ligand
[6] = ligand present: tryptophan, designed as: ON switch for tryptophan
[7] = designed as: ON switch for flavin mononucleotide, no ligand
[8] = ligand present: flavin mononucleotide, designed as: ON switch for flavin mononucleotide
[9] = designed as: OFF switch for flavin mononucleotide, no ligand
[10] = ligand present: flavin mononucleotide, designed as: OFF switch for flavin mononucleotide
[11] = designed as: ON switch for theophylline, no ligand
[12] = ligand present: theophylline, designed as: ON switch for theophylline
[13] = designed as: OFF switch for theophylline, no ligand
[14] = ligand present: theophylline, designed as: OFF switch for theophylline

UUAUAAGUACCGGUCCUCAGAUCCUCAUGACGAGGACCGGUACGGCCGCCACUCGAAACAUGAGGAUCACCCAUGUAAUAAUAAC
apparent Kd (MS2 coat protein [1]; [3]): 37.2 nM | apparent Kd (MS2 coat protein [1]; [4]): 18.2 nM

AGAUUCGACACGGCCGCCACUUGUGGUGGAUUAUCCUGUGUCGAACAUGAGGAUCACCCAUGUACAAGGACCGGGUGUUGAGUCU
apparent Kd (MS2 coat protein [1]; [3]): 136 nM | apparent Kd (MS2 coat protein [1]; [4]): 73.9 nM

CACAGUGCGAAAUUGAAACCGCACGAUCCUCGAGGACCGGUACGGCCGCCACUCGCGCGGGUCGUACAUGAGGAUCACCCAUGUC
apparent Kd (MS2 coat protein [1]; [5]): 262 nM | apparent Kd (MS2 coat protein [1]; [6]): 371 nM

UAUCGUCAGACGGCCGCCACUAGUACAUGAGGAUCACCCAUGUAGGUCCUAGAUUCCUCAUGAUCUAGGACCGGGUCUGACGAAU
apparent Kd (MS2 coat protein [1]; [3]): 39 nM | apparent Kd (MS2 coat protein [1]; [4]): 23 nM

GGUUACUCUACGGCCGCCACUGAAAAGUAAAUAUUAAUGUACAUGACAUGAGGAUCACCCAUGUACAGGACCGGGUAGUGUAACC
apparent Kd (MS2 coat protein [1]; [5]): 84.2 nM | apparent Kd (MS2 coat protein [1]; [6]): 21.5 nM

CAUGUGAAAAUAAGAAGAAGAAGAAUAAAUCGAGGACCGGUACGGCCGCCACUCGUCGAAUCACAUGAGGAUCACCCAUGUAGCC
apparent Kd (MS2 coat protein [1]; [3]): 65.1 nM | apparent Kd (MS2 coat protein [1]; [4]): 50.9 nM

AACAUGAGGAUCACCCAUGUACCUUUCGAUCGAGGACCGGUACGGCCGCCACUCGAAAACAUGAGGAUCACCCAUGUUCAACAGG
apparent Kd (MS2 coat protein [1]; [5]): 145 nM | apparent Kd (MS2 coat protein [1]; [6]): 87.4 nM

CAGACCCGGCGGGAGGAUAUACGAGAGAACACAUGAGGAUCACCCAUGUUGCACUAAACAGCGUGGUAGAAGGCCCAUCAUCUGUA
apparent Kd (MS2 coat protein [2]; [7]): 56.8 nM | apparent Kd (MS2 coat protein [2]; [8]): 11.9 nM

UCCUUUAGACAUGAGGAUCACCCAUGUAGCCUCACUGUUCGUAGAAGGACACCGCUGUUCAAGCUGUAGGAUAUACGGAGGAUC
apparent Kd (MS2 coat protein [2]; [9]): 468 nM | apparent Kd (MS2 coat protein [2]; [10]): 319 nM

CGUCUACAUGAGGAUCACCCAUGUCAGGAUAUACACCAACAACCUUCGCGAGAUAGGUGUAGAAGGGACGGGUA
apparent Kd (MS2 coat protein [2]; [9]): 8.76 nM | apparent Kd (MS2 coat protein [2]; [10]): 13.5 nM

ACUGGUUCGGUUGUCACACAUGAGGAUCACCCAUGUAAGGUAGAGGAUAUCGCUCCGUCCUUCGGCGAGAAGGCUAUUCGACGC
apparent Kd (MS2 coat protein [2]; [9]): 13 nM | apparent Kd (MS2 coat protein [2]; [10]): 10.3 nM

AGUGGUGGGAAGGAUAUCUUCCGGCGUUAGCCUAGAGAAGGUCCCACAUGAGGAUCACCCAUGUUGACAUCGGU
apparent Kd (MS2 coat protein [2]; [9]): 373 nM | apparent Kd (MS2 coat protein [2]; [10]): 183 nM

GAAAGAUGAGGAUAUACAUGAGGAUCACCCAUGUGAUUAAAUUGAACACCGAAUUACUGUAGAAGGCAUAAACC
apparent Kd (MS2 coat protein [2]; [9]): 19.9 nM | apparent Kd (MS2 coat protein [2]; [10]): 16.8 nM

CCAUGACAUGAGGAUCACCCAUGUGGGUGCAGACAAGGAUAUAGUAAGAAUAGGAUAGAUCUAGAAGGUGUCAUUA
apparent Kd (MS2 coat protein [2]; [7]): 528 nM | apparent Kd (MS2 coat protein [2]; [8]): 282 nM

CCGUAUCCGUAGGAUAUCGACACGAGUCACGUGCGAGAAGGACGGACAUGAGGAUCACCCAUGUAUGCUUCGUG
apparent Kd (MS2 coat protein [2]; [9]): 22.6 nM | apparent Kd (MS2 coat protein [2]; [10]): 48.4 nM

GGCUAACAUGAGGAUCACCCAUGUAUUGAUACCAGUAUUUGAAAAUACCCUUGGCAGCAAAUGAAGAGCGUAGCAGGGUCGAUUA
apparent Kd (MS2 coat protein [2]; [11]): 11.3 nM | apparent Kd (MS2 coat protein [2]; [12]): 16.8 nM

AUUAGACAAGGAUAUACAAGUCGUAUCGGCGCUGGGUGUAUACAUGAGGAUCACCCAUGUAGAAGGUGUGCUAU
apparent Kd (MS2 coat protein [2]; [9]): 101 nM | apparent Kd (MS2 coat protein [2]; [10]): 190 nM

UCUGUGAUCAACAUGAGGAUCACCCAUGUUACCACCUCUAGGCAGGAUAUGAGCGUACUAAGAAGUCAGAAGGGCCUUUUUACG
apparent Kd (MS2 coat protein [2]; [7]): 18.3 nM | apparent Kd (MS2 coat protein [2]; [8]): 10.1 nM

GCACAAUUAGGAUAUACAUGGGUAUAGGGUGAGACGAAUGCACAUGAGGAUCACCCAUGUAGAAGGAAUCGUCA
apparent Kd (MS2 coat protein [2]; [9]): 303 nM | apparent Kd (MS2 coat protein [2]; [10]): 332 nM

CCUUCAGAUGAGAAGGCCAUCUACGGCUGGACACGGCAGUAACAUGAGGAUCACCCAUGUUUAAUGGAGGAUAUCAACGGAAGC
apparent Kd (MS2 coat protein [2]; [7]): 12.3 nM | apparent Kd (MS2 coat protein [2]; [8]): 8.94 nM

CGUUAGACAGGAUAUACACUGGGAAGCGCGGUUUGCGGGAGACAUGAGGAUCACCCAUGUAGAAGGGUCCGGCA
apparent Kd (MS2 coat protein [2]; [9]): 9.14 nM | apparent Kd (MS2 coat protein [2]; [10]): 9.4 nM

CUGGUUGCCGGUUGCGACACAUGAGGAUCACCCAUGUAUACCGAGGAUAUGUGGAGCUGUAGAUGACAGAAGGCGGUGAGUAUC
apparent Kd (MS2 coat protein [2]; [7]): 53.7 nM | apparent Kd (MS2 coat protein [2]; [8]): 38.1 nM

ACAGUACAUGAGGAUCACCCAUGUAGAAGAUGCUCAGGAUAUUGUGAGUCAGGUUAUGUACAAGAAGGGAGGCACG
apparent Kd (MS2 coat protein [2]; [7]): 25.4 nM | apparent Kd (MS2 coat protein [2]; [8]): 14.1 nM

UAUCGAAGGUUUAAGGAUAUCGGCAGGCUCACAUGAGGAUCACCCAUGUCGCGAACAUCGCGCUACGAGAAGGUAAUCUUGAUGCA
apparent Kd (MS2 coat protein [2]; [7]): 58.9 nM | apparent Kd (MS2 coat protein [2]; [8]): 24.3 nM

UUAGGUUAUAAAGUGACAUGAGGAUCACCCAUGUGCUCACAGAGAAGGUUAUACCUACAGGCUAUAAAGGAUAUCUCCUAAAUU
apparent Kd (MS2 coat protein [2]; [9]): 12.3 nM | apparent Kd (MS2 coat protein [2]; [10]): 8.73 nM

AACCACAUGAGGAUCACCCAUGUGACCGCUCGAGGACCGGUACGGCCGCCACUCGUGGAGGGACUUAUGCGUUAUCCGGGUAAAU
apparent Kd (MS2 coat protein [2]; [5]): 19.4 nM | apparent Kd (MS2 coat protein [2]; [6]): 22.6 nM

UCUAUGUUAGGAUAUCUGUUGCAUGCCUGGCCGCGAUGCAAAGAGAAGGAACAUGAGGAUCACCCAUGUCAUAU
apparent Kd (MS2 coat protein [2]; [9]): 19.3 nM | apparent Kd (MS2 coat protein [2]; [10]): 41.6 nM

AACGGUUUUUAGAAGGGCGUCAGGGACCUUGGACAUGAGGAUCACCCAUGUGUGCAGACACCUGCGCAGGAUAUAAGUUCUCUA
apparent Kd (MS2 coat protein [2]; [9]): 12.6 nM | apparent Kd (MS2 coat protein [2]; [10]): 9.53 nM

UGUACAUGAGGAUCACCCAUGUUUGUAUCUUUAUCCGCGCGCAGAAGGUAGCCCAUGGAGACAGCUAAGGAUAUGCGUCACAUA
apparent Kd (MS2 coat protein [2]; [9]): 21.5 nM | apparent Kd (MS2 coat protein [2]; [10]): 8.83 nM

CCAAUAUCUAUAGGAUAUCAAUGACCAAACUGAACAUGAGGAUCACCCAUGUAGUGAGUGACUUAUGAGAAGGAUAGACGUACC
apparent Kd (MS2 coat protein [2]; [7]): 104 nM | apparent Kd (MS2 coat protein [2]; [8]): 22.9 nM

GCUCAUUGCGAGGAUAUUGGAAGAGUGUAAACUCAAGAAGGCGCAACAUGAGGAUCACCCAUGUGAACCCAAAU
apparent Kd (MS2 coat protein [2]; [9]): 7.91 nM | apparent Kd (MS2 coat protein [2]; [10]): 14 nM

UGACUAAAGGAGAAGGGCCACUCCAUUACUUCGGCAGGAUAUCCAUAAACAUGAGGAUCACCCAUGUACAUACAUUGGACGGCG
apparent Kd (MS2 coat protein [2]; [7]): 8.62 nM | apparent Kd (MS2 coat protein [2]; [8]): 7.73 nM

AGACAUGGCGGAUAGGAUAUGUGGGCGUCUACAUGAGGAUCACCCAUGUUGCUCGGAUGCAAUCUACAGAAGGAUCGACCCAGUGC
apparent Kd (MS2 coat protein [2]; [7]): 106 nM | apparent Kd (MS2 coat protein [2]; [8]): 16.1 nM

AGUUAACCGGGUGUUCUACAUGAGGAUCACCCAUGUACACUCAGAAGGCUCGAAUCUAGGGAUGGAGAGGAUAUGAAAACUGAU
apparent Kd (MS2 coat protein [2]; [9]): 21.4 nM | apparent Kd (MS2 coat protein [2]; [10]): 36.5 nM

ACAUCGAGGCGAGGAUAUAUGACAUGAGGAUCACCCAUGUCUGCGUGAUCGUCGAACAAAUGUUCAUAGAAGGCGCUAGAAAUG
apparent Kd (MS2 coat protein [2]; [9]): 112 nM | apparent Kd (MS2 coat protein [2]; [10]): 20.6 nM

CCCAAGCCAGCUGAUACCAGUGACGUGGUCAGAAUGUGCGACAUGAGGAUCACCCAUGUACACCCUUGGCAGCAGUAGAACGGUU
apparent Kd (MS2 coat protein [2]; [13]): 14.4 nM | apparent Kd (MS2 coat protein [2]; [14]): 51.7 nM

GUGCAGUUAUUAGGAUAUAAGACAUGGGACAUGAGGAUCACCCAUGUCGUAAGAAAUACCGUUGAUUAGAAGGAAUUCCGGCAC
apparent Kd (MS2 coat protein [2]; [7]): 1010 nM | apparent Kd (MS2 coat protein [2]; [8]): 283 nM

CCCGUAAAGGCGGCCGCCACUGUAUGACAUGAGGAUCACCCAUGUAGGGAAAAUGCGAUGGUCGUCAGGACCGGGCCUCUGGCAU
apparent Kd (MS2 coat protein [2]; [3]): 23.1 nM | apparent Kd (MS2 coat protein [2]; [4]): 23.8 nM

AAGGCUACGACCGAUACCAGUAGACGGCAUUCGUAGGAGAACAUGAGGAUCACCCAUGUCUACCCUUGGCAGCGGAAAAUACACU
apparent Kd (MS2 coat protein [2]; [13]): 13.5 nM | apparent Kd (MS2 coat protein [2]; [14]): 39.8 nM

ACCGGCACCUAGGAUACCAGAUCCACAACAAACAUGAGGAUCACCCAUGUAUAAAGUGGUAUCCCUUGGCAGCCUGUGACAAUCG
apparent Kd (MS2 coat protein [2]; [11]): 16.5 nM | apparent Kd (MS2 coat protein [2]; [12]): 14.8 nM

UACAAAGAAUAGGAUAUCGAGAGGUAAUUUGGGCGAGAAGGAUUCACAUGAGGAUCACCCAUGUAGGCGGAUCU
apparent Kd (MS2 coat protein [2]; [9]): 30.7 nM | apparent Kd (MS2 coat protein [2]; [10]): 40.9 nM
